The values below come from ChEMBL document CHEMBL1131378, “Synthesis and endectocidal activity of novel 1-(arylsulfonyl)-1-[(trifluoromethyl)sulfonyl]methane derivatives” (J Med Chem, 1998).

One may read the pKa as the pH at which an ionisable group is half protonated. In general, IC50 refers to the concentration needed to halve the response being measured. A low value points to greater potency in that assay. As a reminder, the logP is a log measure of how a compound divides between an organic and an aqueous phase. Read a low logP as lower lipophilicity.

Series [1] concerns Stomoxys calcitrans. Description: Insecticidal property against Stomoxys calcitrans measured as lowest concentration in bovine serum vs adult stable fly giving > 90% mortality. In kind it is functional. A digest of the protocol:
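Serum titrated with compound from 100 ppm downward was soaked into dental wicks and placed in dishes with 10 chilled adult stable flies. Kept about 48 h at about 25 °C and 75–85% humidity. Percent mortality was scored at 24 and 48 h against a wick with control serum only.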

Series [2] in a line: (§1) Number of days posttreated in which >90% mortality of ASF was seen following exposure of insects to serum from sheep treated with 10 mg/kg of BW of compound by single ir injection. It counts as functional. A digest of the protocol:
(§2)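 Parasitized sheep (two per compound) received a single intraruminal injection at 10 mg/kg BW in PEG 200. Blood was drawn daily for 14 days and left about 24 h to separate. Serum-soaked dental wicks were exposed to adult stable flies for 48 h, with mortality compared to a serum-only control. Days posttreatment giving >90% mortality were counted.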

The nature of series [3]: The pKa value in aqueous solution. It counts as physicochemical. A digest of the protocol:
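pKa measured in aqueous solution.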

For series [4], the system named is Haemonchus contortus. The experiment in a line: Compound was tested for % reduction of Haemonchus contortus worms in sheep dosed at 10 mg/kg by single ir injection. In kind it is functional. The method, boiled down: (§3)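 Lambs with baseline fecal egg counts on days 26–28 postinoculation randomised to groups and held in individual metabolism crates. A single 10 mg/kg BW intraruminal dose was given in PEG 200. Fecal EPG was measured daily. Total H. contortus worm counts were used to calculate % reduction as (TWC control − TWC treated)/TWC control × 100, against untreated controls.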

The species entered for another series is Rattus norvegicus. The experiment in a line: Uncoupler concentration that reduced the respiratory control index by 50% of coupled rat liver mitochondria. It counts as functional.
Series [5] relates to Haemonchus contortus. The experiment in a line: The compound was tested for % reduction of Haemonchus contortus worms in gerbils dosed at 25 mg/kg. It counts as functional. The method, boiled down:
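Mongolian gerbils infected with H. contortus received one oral gavage at 25 mg/kg BW in DMSO/H2O. Untreated infected gerbils served as negative controls and levamisole-dosed gerbils as positive controls, three per group. Stomachs and contents were vortexed in saline, incubated at 35 °C for at least 1 h and stained with iodine. Worms were counted per gerbil and % reduction taken against the mean of infected untreated controls.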

Series [6] can be described thus: Partition coefficient (logP) (HPLC). In kind it is physicochemical. The following applies: octanol/water. A digest of the protocol:
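Partition coefficient measured chromatographically.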

For series [7], the system named is Stomoxys calcitrans. The description is as §1. It counts as functional. A digest of the protocol: as §2
In series [8] the test system is Haemonchus contortus. Description: The compound was tested for % Reduction of Haemonchus contortus worms in sheep dosed at 10 mg/kg by single ir injection. It counts as functional. The method, boiled down: as §3

Consider `COc1ccc(S(=O)(=O)CS(=O)(=O)C(F)(F)F)cc1`, for which the ASF in the series on Stomoxys calcitrans [1] is given as greater than 100 p.p.m.

In the case of `O=S(=O)(c1ccc(OC(F)(F)F)cc1)C(CSc1cccc(F)c1)S(=O)(=O)C(F)(F)F` (stereo not drawn), the ASF in the series on Stomoxys calcitrans [1] is recorded as 50 p.p.m.

Consider `O=S(=O)(CS(=O)(=O)C(F)(F)F)c1cc(C(F)(F)F)cc(C(F)(F)F)c1`, for which the ASF with Stomoxys calcitrans [1] is recorded as 50 p.p.m.

For the molecule `O=S(=O)(CS(=O)(=O)C(F)(F)F)c1ccc(F)c(Cl)c1`, in the series on Stomoxys calcitrans [1], the ASF came to 100 p.p.m.

Take `O=S(=O)(CS(=O)(=O)C(F)(F)F)c1ccc(C(F)(F)F)cc1`: in series [2], the Days is given as 0. The molecule further displayed a pKa in series [3] of 4. In addition, the Reduction with Haemonchus contortus [4] and in the series on Haemonchus contortus [5] was 100% throughout. The ASF with Stomoxys calcitrans [1] is reported as 50 p.p.m. Also, the IC50 in the series listed under Rattus norvegicus came to 5400 µM. For the same molecule, in [6], the logP came to 1.

`CC(S(=O)(=O)c1ccc(OC(F)(F)F)cc1)S(=O)(=O)C(F)(F)F` (stereo not drawn) yielded a Days in series [2] of 6. In addition, the pKa in series [3] was 6.2. In addition, the Reduction in the series on Haemonchus contortus [4] and in the series on Haemonchus contortus [5] was 100% throughout. For the same molecule, in the series on Stomoxys calcitrans [1], the ASF was determined as 25 p.p.m. The molecule further yielded a half-maximal inhibitory concentration (IC50) in the series filed under Rattus norvegicus of 710 µM. In series [6], this molecule came in with a logP of 3.

For `CSC(S(=O)(=O)c1ccc(Cl)cc1)S(=O)(=O)C(F)(F)F` (stereo not drawn), in the series on Stomoxys calcitrans [1], the ASF is greater than 100 p.p.m.

With `O=S(=O)(c1ccc(Cl)cc1)C(Cc1ccccc1)S(=O)(=O)C(F)(F)F` (stereo not drawn), the ASF in the series with Stomoxys calcitrans [1] was greater than 100 p.p.m.

As for `CC(S(=O)(=O)c1ccc(Cl)cc1)S(=O)(=O)C(F)(F)F` (stereo not drawn), the ASF in the series on Stomoxys calcitrans [1] was 50 p.p.m.

In the case of `O=S(=O)(c1ccc(OC(F)(F)F)cc1)C(CSc1ccc(OC(F)(F)F)cc1)S(=O)(=O)C(F)(F)F` (stereo not drawn), in the series on Stomoxys calcitrans [1], the ASF is recorded as 50 p.p.m.

In the case of `Cc1ccc(S(=O)(=O)CS(=O)(=O)C(F)(F)F)cc1`, the ASF with Stomoxys calcitrans [1] was greater than 100 p.p.m.

Turning to `CC(C)(C)Sc1ccc(S(=O)(=O)CS(=O)(=O)C(F)(F)F)cc1`, the ASF in the series with Stomoxys calcitrans [1] was greater than 100 p.p.m.

`CC(C)(C)c1ccc(S(=O)(=O)CS(=O)(=O)C(F)(F)F)cc1` displayed a pKa in [3] of 5.1. In the series with Stomoxys calcitrans [1], the ASF is recorded as greater than 100 p.p.m. Moreover, half-maximal inhibition in the series filed under Rattus norvegicus (IC50) required 2800 µM. The molecule also registered a logP in series [6] of 2.4.

As for `Cc1cc(C(C#N)c2ccc(Cl)cc2)c(Cl)cc1NC(=O)c1cc(I)cc(I)c1O` (stereo not drawn) [CLOSANTEL], the IC50 in the series filed under Rattus norvegicus amounted to 927 µM.

On to `O=S(=O)(CS(=O)(=O)C(F)(F)F)c1c(Cl)cccc1Cl`, for which the ASF with Stomoxys calcitrans [1] is on record as greater than 100 p.p.m.

As to `O=S(=O)(c1ccc(OC(F)(F)F)cc1)C(Cl)(Cl)S(=O)(=O)C(F)(F)F`, in the series on Stomoxys calcitrans [1], the ASF is recorded as greater than 100 p.p.m.

Regarding `O=S(=O)(CS(=O)(=O)C(F)(F)F)c1ccc(OC(F)(F)C(F)F)cc1`, the ASF in the series with Stomoxys calcitrans [1] is 25 p.p.m.

`CCC(S(=O)(=O)c1ccc(Cl)cc1)S(=O)(=O)C(F)(F)F` (stereo not drawn): the ASF with Stomoxys calcitrans [1] stood at 50 p.p.m.

On to `O=S(=O)(CS(=O)(=O)C(F)(F)F)c1cccc(C(F)(F)F)c1`, for which the ASF in the series on Stomoxys calcitrans [1] is greater than 100 p.p.m.

`O=S(=O)(CS(=O)(=O)C(F)(F)F)c1ccc(OC(F)(F)F)cc1`: the Days in [2] was determined as 10. For the same molecule, in series [3], the pKa was 4.1. For the same molecule, the Reduction in the series on Haemonchus contortus [4] and in the series on Haemonchus contortus [5] was 100% throughout. In addition, in the series on Stomoxys calcitrans [1], the ASF came out at 25 p.p.m. Besides, the half-inhibitory concentration (IC50) in the series listed under Rattus norvegicus came out at 2950 µM. This molecule also displayed a logP in series [6] of 2.2.

Consider `O=[N+]([O-])c1ccc(S(=O)(=O)CS(=O)(=O)C(F)(F)F)cc1`, for which the ASF with Stomoxys calcitrans [1] is given as greater than 100 p.p.m.

Turning to `CS(=O)(=O)Oc1ccc(S(=O)(=O)CS(=O)(=O)C(F)(F)F)cc1`, the ASF with Stomoxys calcitrans [1] is reported as greater than 100 p.p.m.

Turning to `FC(F)(F)Oc1ccc(SCSC(F)(F)F)cc1`, the ASF in the series with Stomoxys calcitrans [1] is listed as greater than 100 p.p.m.

As to `O=S(=O)(CS(=O)(=O)C(F)(F)F)c1ccc(SC(F)(F)C(F)F)cc1`, the ASF in the series on Stomoxys calcitrans [1] is greater than 100 p.p.m.

With `O=S(=O)(CS(=O)(=O)C(F)(F)F)c1ccc(Cl)cc1`, in the series with Stomoxys calcitrans [7], the Days turned out to be 3. This molecule showed a pKa in series [3] of 4.4. Also, the ASF with Stomoxys calcitrans [1] amounted to 50 p.p.m. In the series filed under Rattus norvegicus, the midpoint of inhibition, the IC50, lay at 4000 µM. In addition, the Reduction with Haemonchus contortus [5] and in the series on Haemonchus contortus [8] was 100% throughout. Besides, in [6], the logP was 1.9.

As for `O=S(=O)(CS(=O)(=O)C(F)(F)F)c1ccc(O)cc1`, the ASF in the series on Stomoxys calcitrans [1] is greater than 100 p.p.m.

For `N#Cc1ccc(S(=O)(=O)CS(=O)(=O)C(F)(F)F)cc1`, the ASF in the series with Stomoxys calcitrans [1] was greater than 100 p.p.m.

The molecule `O=S(=O)(CS(=O)(=O)C(F)(F)F)c1ccc(F)cc1` had a pKa in series [3] of 4.6. The ASF with Stomoxys calcitrans [1] is on record as 100 p.p.m. In the series listed under Rattus norvegicus, the IC50 turned out to be 3150 µM. Also, in series [6], the log partition coefficient (logP) came out at 1.3.

For the molecule `O=S(=O)(c1ccc(OC(F)(F)F)cc1)C(CSc1ccc(Cl)cc1)S(=O)(=O)C(F)(F)F` (stereo not drawn), the ASF in the series with Stomoxys calcitrans [1] is 50 p.p.m.

For the molecule `O=S(=O)(CS(=O)(=O)C(F)(F)F)c1ccc(SC(F)(F)C(F)F)c(Cl)c1`, the ASF with Stomoxys calcitrans [1] is greater than 100 p.p.m.

Take `O=S(=O)(CS(=O)(=O)C(F)(F)F)c1ccc(Br)cc1`: the ASF in the series with Stomoxys calcitrans [1] amounted to 25 p.p.m.

`O=S(=O)(CS(=O)(=O)C(F)(F)C(F)(F)C(F)(F)C(F)(F)F)c1ccc(OC(F)(F)F)cc1`: in the series on Stomoxys calcitrans [1], the ASF is 25 p.p.m.

Take `O=S(=O)(CS(=O)(=O)C(F)(F)F)c1ccc(NS(=O)(=O)C(F)(F)F)cc1`: in the series with Stomoxys calcitrans [1], the ASF amounted to 100 p.p.m.

In [3], `O=[N+]([O-])c1ccc(O)c([N+](=O)[O-])c1` [2,4-DINITROPHENOL] came in with a pKa of 4.6. This molecule also came in with a half-maximal inhibitory concentration (IC50) in the series listed under Rattus norvegicus of 1000 µM. Besides, the logP in [6] turned out to be 1.5.

On to `O=S(=O)(c1ccc(Cl)c(Cl)c1)C(Cc1ccc(C(F)(F)F)cc1)S(=O)(=O)C(F)(F)F` (stereo not drawn), for which the ASF with Stomoxys calcitrans [1] came to 100 p.p.m.

For the molecule `O=S(=O)(CS(=O)(=O)C(F)(F)F)c1ccc(Cl)cc1Cl`, in the series on Stomoxys calcitrans [1], the ASF is greater than 100 p.p.m.

`O=S(=O)(c1ccc(OC(F)(F)F)cc1)C(CSc1ccc(F)cc1)S(=O)(=O)C(F)(F)F` (stereo not drawn) displayed a Days in [2] of 6. For the same molecule, the Reduction with Haemonchus contortus [4] and in the series with Haemonchus contortus [5] was 100% in each case. For the same molecule, in the series on Stomoxys calcitrans [1], the ASF came to 50 p.p.m.

On to `O=S(=O)(CS(=O)(=O)C(F)(F)F)c1ccc(Cl)c(Cl)c1`, for which the Days in the series with Stomoxys calcitrans [7] was 1. Also, in series [3], the pKa was 4. In addition, the ASF in the series with Stomoxys calcitrans [1] is greater than 100 p.p.m. Also, the 50% inhibitory concentration (IC50) in the series filed under Rattus norvegicus came to 3990 µM. Further, the Reduction in the series with Haemonchus contortus [5] and in the series with Haemonchus contortus [8] was 100% each time. The molecule also gave a logP in [6] of 1.7.

`O=S(=O)(CS(=O)(=O)C(F)(F)F)c1ccccc1Cl`: the ASF in the series with Stomoxys calcitrans [1] is given as greater than 100 p.p.m.

Take `O=S(=O)(CS(=O)(=O)C(F)(F)F)c1ccc(OS(=O)(=O)C(F)(F)F)cc1`: in the series with Stomoxys calcitrans [1], the ASF stood at 100 p.p.m.

Take `CC(S(=O)(=O)c1ccc(Cl)c(Cl)c1)S(=O)(=O)C(F)(F)F` (stereo not drawn): the ASF with Stomoxys calcitrans [1] was 25 p.p.m.

Regarding `O=S(=O)(CS(=O)(=O)C(F)(F)F)c1ccccc1`, the ASF in the series with Stomoxys calcitrans [1] was determined as 50 p.p.m.
